Results published in ChEMBL document CHEMBL1158991, “Cytotoxic and antimalarial constituents of the roots of Eurycoma longifolia” (J Nat Prod, 1991).
Converted amounts (≈) assume the structure as drawn.

What was measured:
Plasmodium falciparum [1] = experiment: Antimalarial activity against Plasmodium falciparum D6 in human erythrocytes after 24 hrs by [3H]hypoxanthine uptake; format: functional, organism-based
In short: (§1)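 P. falciparum (D-6 chloroquine-sensitive, W-2 chloroquine-resistant) kept in type A+ human erythrocytes, RPMI-1640 with 32 mM NaHCO3, 35 mM HEPES and 10% heat-inactivated A+ plasma, 5% O2/5% CO2/90% N2, 37°. Assay: 0.5–1.0% parasitemia, 1.0% hematocrit, triplicates over 7-5000 ng/ml, 24 h. Then 0.5 µCi [3H]-hypoxanthine added for a further 18-24 h. Uninfected-cell dpm subtracted. IC50 by linear regression.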

Plasmodium falciparum [2] = experiment: Antimalarial activity against Plasmodium falciparum W2 in human erythrocytes after 24 hrs by [3H]hypoxanthine uptake; format: functional, organism-based; in short: as §1
KB = experiment: Cytotoxicity against human KB cells; format: functional; conditions: read-out: ED50 (the source's name)
[3] = Cytotoxicity against human KBV1 cells; format: functional; conditions: KB-V1, read-out: ED50 (the source's name)
[4] = Cytotoxicity against human fibrosarcoma cells; format: functional; conditions: Fibrosarcoma cell, read-out: ED50 (the source's name)
[5] = Cytotoxicity against human melanoma cells; format: functional; conditions: Melanoma cell, read-out: ED50 (the source's name)
[6] = Cytotoxicity against human lung cancer cells; format: functional; conditions: Cancer cell lines, read-out: ED50 (the source's name)
[7] = Cytotoxicity against human breast cancer cells; format: functional; conditions: Cancer cell lines, read-out: ED50 (the source's name)
[8] = Cytotoxicity against human colon cancer cells; format: functional; conditions: Cancer cell lines, read-out: ED50 (the source's name)
P388 = experiment: Cytotoxicity against mouse P388 cells; format: functional; conditions: read-out: ED50 (the source's name)

Row | SMILES | IC50 (Plasmodium falciparum [1]) | IC50 (Plasmodium falciparum [2]) | EC50 (KB) | EC50 [3] | EC50 [4] | EC50 [5] | EC50 [6] | EC50 [7] | EC50 [8] | EC50 (P388)
1 | C=C[C@H]1CN2CC[C@H]1C[C@H]2[C@H](O)c1ccnc2ccc(OC)cc12 [QUININE] | 0.0194 µg/mL (≈ 0.0598 µM) | 0.114 µg/mL (≈ 0.353 µM) | – | – | – | – | – | – | – | –
2 | O=c1ccc2nccc3c4ccc(O)cc4n1c23 | – | – | 2 µg/mL (≈ 8.47 µM) | > 20 µg/mL | 3.5 µg/mL (≈ 14.8 µM) | 5.4 µg/mL (≈ 22.9 µM) | 3.8 µg/mL (≈ 16.1 µM) | 2.6 µg/mL (≈ 11 µM) | 4.8 µg/mL (≈ 20.3 µM) | 1.5 µg/mL (≈ 6.35 µM)
3 | COc1ccc2c3ccnc4ccc(=O)n(c2c1)c43 | – | – | – | – | – | – | – | – | – | 1.4 µg/mL (≈ 5.59 µM)
4 | COc1ccc2c3cc[n+]([O-])c4ccc(=O)n(c2c1)c34 | – | – | 3.8 µg/mL (≈ 14.3 µM) | > 20 µg/mL | 4.5 µg/mL (≈ 16.9 µM) | 6.5 µg/mL (≈ 24.4 µM) | 5.2 µg/mL (≈ 19.5 µM) | 6 µg/mL (≈ 22.5 µM) | 8.1 µg/mL (≈ 30.4 µM) | 11.7 µg/mL (≈ 43.9 µM)
5 | C=C1[C@@H](O)[C@@]2(O)OC[C@]34[C@H]2[C@@]2(C)[C@H](O)C(=O)C=C(C)[C@@H]2C[C@H]3OC(=O)[C@H](O)[C@@]14O [EURYCOMANONE] | 0.0477 µg/mL (≈ 0.117 µM) | 0.0481 µg/mL (≈ 0.118 µM) | 1.9 µg/mL (≈ 4.65 µM) | 0.8 µg/mL (≈ 1.96 µM) | 0.2 µg/mL (≈ 0.49 µM) | 8.2 µg/mL (≈ 20.1 µM) | 14.3 µg/mL (≈ 35 µM) | 1.1 µg/mL (≈ 2.69 µM) | 1.2 µg/mL (≈ 2.94 µM) | > 20 µg/mL
6 | O=c1ccc2c3c(cc[n+]2[O-])c2ccc(O)cc2n13 | – | – | 4.8 µg/mL (≈ 19 µM) | > 20 µg/mL | 4.9 µg/mL (≈ 19.4 µM) | 7 µg/mL (≈ 27.8 µM) | 5.1 µg/mL (≈ 20.2 µM) | 3.5 µg/mL (≈ 13.9 µM) | 7.5 µg/mL (≈ 29.7 µM) | 12 µg/mL (≈ 47.6 µM)
7 | OC(c1cc(C(F)(F)F)nc2c(C(F)(F)F)cccc12)C1CCCCN1 (configuration not stated) [MEFLOQUINE] | 0.0095 µg/mL (≈ 0.0251 µM) | – | – | – | – | – | – | – | – | –
8 | C[C@@H]1CC[C@H]2[C@@H](C)C(=O)O[C@@H]3O[C@@]4(C)CC[C@@H]1[C@]32OO4 [ARTEMISININ] | 0.0027 µg/mL (≈ 0.00956 µM) | 0.0018 µg/mL (≈ 0.00638 µM) | – | – | – | – | – | – | – | –
9 | COc1ccc2c(c1)[nH]c1c(CCC(=O)O)nccc12 | 3.14 µg/mL (≈ 11.6 µM) | 2.98 µg/mL (≈ 11 µM) | – | – | – | – | – | – | – | –
